# Data as given in ChEMBL document CHEMBL4699408, “Synthesis and evaluation of anticancer activity of new 9-acridinyl amino acid derivatives” (RSC Med Chem, 2020).
# The source made the active and inactive calls. No cut-off for these calls is given here.
# How the values were obtained:
# MRC5 = experiment: Cytotoxicity against human MRC5 cells assessed as reduction in cell viability incubated for 72 hrs by MTT assay; assay type: cell-based; conditions: MRC5, 72 h
# A549 [1] = experiment: Cytotoxicity against human A549 cells assessed as reduction in cell viability incubated for 72 hrs by MTT assay; assay type: functional, cell-based; conditions: A549, 72 h
# K562 = experiment: Cytotoxicity against human K562 cells assessed as reduction in cell viability incubated for 72 hrs by MTT assay; assay type: functional, cell-based; conditions: K562, 72 h
# A549 [2] = experiment: Inhibition of colony formation in human A549 cells at IC50 concentration incubated for 48 hrs followed by cell washing and measured after 10 days by crystal violet staining based assay relative to control; assay type: functional
# DNA = experiment: Binding affinity to DNA isolated from human A549 cells assessed as intercalating activity at 100 uM after 1 hr by electrophoretic mobility shift assay
# In short: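 Genomic DNA isolated from A549 cells (proteinase K/SDS lysis, salt precipitation, ethanol precipitation); 0.5 μg DNA incubated 1 h at room temperature with 100 μM compound in 5 mM Tris-HCl/50 mM NaCl buffer; run on 0.8% agarose gel 4 h at 30 V, GelRed stained; binding read as shift in DNA mobility.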
# A549 [3] = experiment: Cell cycle arrest in human A549 cells assessed as accumulation in G2/M phase at IC50 concentration incubated for 48 hrs by RNaseA/propidium iodide staining based flow cytometry (reference value: 11 %); assay type: functional
# A549 [4] = experiment: Induction of apoptosis in human A549 cells assessed as early apoptotic cells at IC50 concentration after 48 hrs by annexin V-FITC/propidium iodide staining based flow cytometry (reference value: 0.9 %); assay type: functional
# A549 [5] = experiment: Induction of apoptosis in human A549 cells assessed as late apoptotic cells at IC50 concentration after 48 hrs by annexin V-FITC/propidium iodide staining based flow cytometry (reference value: 0.7 %); assay type: functional
# [6] = biological target: DNA topoisomerase 2-alpha (Homo sapiens, UniProt P11388); experiment: Inhibition of human topoisomerase 2alpha using supercoiled pNO1 plasmid DNA as substrate incubated for 30 mins by fluorescence based microplate reader analysis
# DNA topoisomerase 2-alpha, sequence (P11388 whole entry): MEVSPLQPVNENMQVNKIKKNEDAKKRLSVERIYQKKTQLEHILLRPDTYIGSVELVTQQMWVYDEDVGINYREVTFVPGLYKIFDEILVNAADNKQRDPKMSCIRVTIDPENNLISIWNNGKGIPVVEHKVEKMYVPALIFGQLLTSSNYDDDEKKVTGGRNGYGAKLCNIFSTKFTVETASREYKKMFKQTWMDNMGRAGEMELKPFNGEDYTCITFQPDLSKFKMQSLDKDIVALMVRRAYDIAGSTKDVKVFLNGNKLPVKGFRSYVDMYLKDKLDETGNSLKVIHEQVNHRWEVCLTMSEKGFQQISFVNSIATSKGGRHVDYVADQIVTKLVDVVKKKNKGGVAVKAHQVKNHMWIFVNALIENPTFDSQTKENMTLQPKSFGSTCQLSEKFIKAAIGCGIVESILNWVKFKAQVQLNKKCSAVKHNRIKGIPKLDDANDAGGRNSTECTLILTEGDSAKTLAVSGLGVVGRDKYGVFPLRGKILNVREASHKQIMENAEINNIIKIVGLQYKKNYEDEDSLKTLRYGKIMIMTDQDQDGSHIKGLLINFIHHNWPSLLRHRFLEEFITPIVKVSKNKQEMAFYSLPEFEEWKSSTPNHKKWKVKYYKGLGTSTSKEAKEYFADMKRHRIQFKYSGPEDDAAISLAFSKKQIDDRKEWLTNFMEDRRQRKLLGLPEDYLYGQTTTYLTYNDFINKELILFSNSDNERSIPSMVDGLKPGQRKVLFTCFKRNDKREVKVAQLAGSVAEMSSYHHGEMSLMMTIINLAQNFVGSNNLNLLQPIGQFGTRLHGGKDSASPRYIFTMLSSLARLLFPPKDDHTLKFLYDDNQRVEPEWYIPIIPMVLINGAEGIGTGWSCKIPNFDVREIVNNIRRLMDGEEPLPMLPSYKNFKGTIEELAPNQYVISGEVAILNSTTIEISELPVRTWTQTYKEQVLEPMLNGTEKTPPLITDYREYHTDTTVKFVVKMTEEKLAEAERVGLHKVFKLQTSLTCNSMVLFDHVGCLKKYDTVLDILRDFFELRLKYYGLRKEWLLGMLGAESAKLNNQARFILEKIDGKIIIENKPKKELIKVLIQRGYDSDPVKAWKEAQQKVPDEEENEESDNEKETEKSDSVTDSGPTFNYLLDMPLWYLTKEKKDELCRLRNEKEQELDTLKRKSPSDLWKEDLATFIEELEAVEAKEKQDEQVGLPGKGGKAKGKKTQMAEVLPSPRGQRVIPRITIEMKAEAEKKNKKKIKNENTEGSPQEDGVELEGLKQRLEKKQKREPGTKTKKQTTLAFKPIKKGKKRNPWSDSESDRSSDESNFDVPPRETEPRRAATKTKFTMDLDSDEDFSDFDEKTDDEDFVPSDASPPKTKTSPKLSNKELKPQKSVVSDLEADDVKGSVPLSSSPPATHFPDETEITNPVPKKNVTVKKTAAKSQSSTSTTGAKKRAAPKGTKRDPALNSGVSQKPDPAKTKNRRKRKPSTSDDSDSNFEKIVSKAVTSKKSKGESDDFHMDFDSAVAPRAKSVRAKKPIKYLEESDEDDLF
# A549 [7] = experiment: Cell cycle arrest in human A549 cells assessed as accumulation in G2/M phase at IC50 concentration incubated for 24 hrs by RNaseA/propidium iodide staining based flow cytometry (reference value: 9 %); assay type: functional
# [8] = Cytotoxicity against unstimulated human blood Leucocytes assessed as cell viability at 6.25 to 100 uM incubated for 24 to 72 hrs by MTT assay; conditions: leucocyte
# A549 [9] = experiment: Cell cycle arrest in human A549 cells assessed as accumulation in SubG1 phase by measuring late apoptotic cells with fragmented DNA content at IC50 concentration incubated for 48 hrs by RNaseA/propidium iodide staining based flow cytometry; assay type: functional
# A549 [10] = experiment: Cell cycle arrest in human A549 cells assessed as accumulation in S phase at IC50 concentration incubated for 24 hrs by RNaseA/propidium iodide staining based flow cytometry; assay type: functional
# A549 [11] = experiment: Induction of cell cycle arrest in human A549 cells assessed as effect on cell cycle distribution at IC50 concentration incubated for 24 to 48 hrs by RNaseA/propidium iodide staining based flow cytometry; assay type: functional; conditions: time hrs 24-48
IC50 [6] [µM],SMILES,IC50 (MRC5) [µM],IC50 (A549 [1]) [µM],IC50 (K562) [µM],inhibition (INH) (A549 [2]) [%],Activity (DNA),Activity (A549 [3]) [%],Activity (A549 [4]) [%],Activity (A549 [5]) [%],Activity (A549 [7]) [%],Activity [8],Activity (A549 [9]),Activity (A549 [10]),Activity (A549 [11])
,COC(=O)[C@H](Cc1cn(C)c2ccccc12)Nc1c2ccccc2nc2ccccc12,56.1,29.5,46.6,,,,,,,,,,
,COC(=O)[C@H](Cc1c[nH]cn1)Nc1c2ccccc2nc2ccccc12,65.1,34.3,46.1,,,,,,,,,,
,CCCOC(=O)CCCCCNc1c2ccccc2nc2ccccc12,58.8,72.4,75,,,,,,,,,,
,CCOC(=O)CCCCCNc1c2ccccc2nc2ccccc12,25.1,36.3,34.5,,,,,,,,,,
14,CCCOC(=O)CCNc1c2ccccc2nc2ccccc12,11.6,6.3,16.4,>95,inactive,19,4.6,2.9,12,Non-Toxic,,,
16,COc1cc(NS(C)(=O)=O)ccc1Nc1c2ccccc2nc2ccccc12 [AMSACRINE],15.4,22.2,13.8,,Active,,16.1,2.8,,Toxic,Active,Active,
,Cn1cc(C[C@H](Nc2c3ccccc3nc3ccccc23)C(=O)O)c2ccccc21,47,34.1,42.4,,,,,,,,,,
14,CCOC(=O)CCCNc1c2ccccc2nc2ccccc12,15.8,9.5,11.2,>95,inactive,,11.7,5.4,,Non-Toxic,,,inactive
13,CCOC(=O)CCNc1c2ccccc2nc2ccccc12,12.1,6.15,19.2,>95,inactive,,3.7,1.2,,Non-Toxic,,,inactive
,COC(=O)CCCCCCCNc1c2ccccc2nc2ccccc12,49.8,62.6,62.9,,,,,,,,,,
,COC(=O)[C@H](Cc1ccccc1)Nc1c2ccccc2nc2ccccc12,47.6,25.7,40.6,,,,,,,,,,
16,CCCOC(=O)CCCNc1c2ccccc2nc2ccccc12,16.9,19.3,21.8,>95,Active,29,12.5,3.8,18,Non-Toxic,,,
